Test results reported in ChEMBL document CHEMBL4513216, “Probing the Open Global Health Chemical Diversity Library for Multistage-Active Starting Points for Next-Generation Antimalarials” (ACS Infect Dis, 2020).

Assay: Toxicity liver stage against HepG2, at 10uM
Type: cell-based
Design: test concentration 10 uM, cell line HepG2-A16-CD81EGFP
Details: human, HepG2-A16-CD81EGFP cells; read-out: INHIBITION
Method in brief: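 Uninfected HepG2-A16-CD81EGFP cells, 3 × 10^3 per well, 1536-well, plated on prespotted compound at 10 μM final, parasite-free screening media added to match infected plates; puromycin 10 μM positive, DMSO 0.5% negative; run in parallel with 48 h PbLuc assay at 37 °C, 5% CO2; viability by CellTiter-Glo luminescence, normalized to controls.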

Structure (SMILES) | cytotoxicity at 10 µM
CC1CCN(CCNC(=O)Nc2ccc(F)cc2Cl)CC1 | 4.68%
CCCN(c1ccccc1C(=O)O)S(=O)(=O)c1cccc2cccnc12 | -3.89%
Clc1ccc(CN2CCCCC2Cn2cncn2)c2ncccc12 (stereo not given) | -4.66%
Cc1nc(CN2C(=O)CC[C@@H]3[C@H]2CCN3C(=O)c2ccc[nH]2)cs1 | -77.3%
CC(C)CN1CCc2c(CN(C)Cc3ccco3)cncc2C1 | 8.1%
CCN(c1ccsc1C(=O)N1CCSCC1)S(=O)(=O)c1ccc(Cl)cc1 | 14.5%
CC(C)(C)c1n[nH]c(C2CN(C(=O)c3cc(Cl)c[nH]3)CCO2)n1 (stereo not given) | -10.6%
CCO[C@@H]1CC[C@H]2[C@H]1OCCN2CC1CCC1 | 11.2%
CNC(=O)[C@@H]1C[C@@H](N)CN1c1nnc(-c2ccccc2)s1 | -36%
Cc1cccc(C)c1OC1CN(C(=O)C2CC(=O)N(C(C)(C)C)C2)C1 (stereo not given) | 0.213%
CN(C)c1ccc(C(=O)Nc2ccn(Cc3ccccn3)n2)cn1 | -0.677%
Cc1cc(C(=O)N2CCC(c3nccn3CCCN(C)C)CC2)no1 | -12.4%
COc1ccc(O)c(C(=O)NCC2CCCN(C3CCOCC3)C2)c1 (stereo not given) | -3.23%
CCc1nc(NC2CCN(CC(=O)NC3CC3)CC2)c2cnn(C)c2n1 | 4.99%
Cc1nc(C)n(CC2CCCN(CCCOc3ccccc3)C2)n1 (stereo not given) | 3.15%
Cc1cc(-c2nn3c(C)nnc3s2)n[nH]1 | 6.52%
Cc1nc(N(C)C)nc(-c2cccc(-c3ccn(CCCF)n3)c2)c1C | 3.7%
CNc1ncc(C(=O)N2CCC(CCc3ccccc3)CC2)cn1 | 13.1%
CCN1CCN(c2ccc(C(=O)NCc3cc(C)no3)cc2F)CC1 | 11.2%
Cc1cc(C)c2[nH]c(=O)c(CN3CCC(O)(CN(C)C)C3)cc2c1 (stereo not given) | -2.99%
Cc1cc(OCC(=O)N2CCCC(c3ccn[nH]3)C2)no1 (stereo not given) | 0.0241%
COc1cccc(CNCc2ccc(F)cc2Cl)c1O | -3.3%

Structure (SMILES) | cytotoxicity at 10 µM
C=C(C)CN(CC)Cc1nc(C(C)(C)C)no1 | -4.57%
Cc1cc(F)ccc1S(=O)(=O)NCc1[nH]ncc1Br | 15.1%
Cn1ncc2c(N3CCC3)nc(-c3ccncc3)nc21 | 11.8%
CNC(=O)[C@@H]1C[C@H]2CN(C(=O)c3ccccn3)C[C@H]2N1C(C)C | 7.45%
COc1c(CNC(C)C(=O)NC2CCCC2)c(C)nn1C (stereo not given) | -8.45%
Cc1nnc(CN2CCOC(c3ccc(Cl)c(Cl)c3)C2)o1 (stereo not given) | -1.11%
Cn1ccc2cc(CC3COCCN(C(=O)c4ccccn4)C3)ccc21 (stereo not given) | 4.57%
Cc1c[nH]nc1C1CCCN(c2cnccn2)C1 (stereo not given) | 8.75%
CN(C)C(=O)CC1CC2(CCN(CC3CC3)CC2)Oc2ccccc21 (stereo not given) | -3.51%
Cc1cccc(CNCc2c(C(C)C)nn(C)c2N2CCOCC2)n1 | -9.4%
CC(NCc1ccnc(OC2CCC2)c1)c1cnn(C)c1 (stereo not given) | 5.64%
COc1ccccc1-c1ncc(CN2C[C@@H](N(C)C)[C@H](C(C)C)C2)s1 | -12.3%
CC(C)CC(NC(=O)c1cnn(C)c1)C(=O)Nc1cc[nH]n1 (stereo not given) | -3.38%
Cn1cc(C2CCCN2C(=O)CCCc2ccccn2)cn1 (stereo not given) | -0.222%
Cc1nc(C(=O)N2CCOCC2)cc(N2CCC(C(N)=O)CC2)n1 | 1.82%
Cc1ccc(CNCCCNS(C)(=O)=O)c(Br)c1 | 3.36%
CC(C)(O)CN1CCC(=O)N(Cc2ccco2)Cc2cc(F)ccc21 | -3.66%
O=C(O)c1cc(S(=O)(=O)N2CCOc3ccccc32)ccc1Br | -3.39%
O=S(=O)(C1CC1)N1CCc2c(CN3CCOCC3)cncc2C1 | -0.514%
CN1C(=O)[C@@H]2CC[C@H]1CN(c1ncnc3ccsc13)C2 | 0.636%
Cc1nn(C)c(Oc2ccccc2)c1CNC1CCCCNC1=O (stereo not given) | 2.56%
Cc1ccc(C)c(OCCN(C)C(=O)C2CCCN2C(N)=O)c1C (stereo not given) | -1.01%

Structure (SMILES) | cytotoxicity at 10 µM
COCC1c2c(cnn2CC2CC2)CCN1Cc1ccc(OC)cc1 (stereo not given) | 83.3%
CCN(CC)S(=O)(=O)N1CC[C@H](c2ccccc2)[C@H]2NCCCC[C@H]21 | -39.5%
O=C(COC1CCCCC1)Nc1ccn(Cc2ccccn2)n1 | 0.38%
CCN1CCN(C(=O)c2cccn2Cc2ccccc2)CC1 | -12.3%
CN(C)C(=O)C1(CCCc2ccncc2)CCCN1 (stereo not given) | 0.59%
CC(C)(C)Cc1nnc(NCc2cccc(C#N)c2)o1 | -16.1%
O=C(C1CCC2(CCN(CC3CCOCC3)CC2)O1)N1CCCC1 (stereo not given) | 1.91%
CSCC(=O)N[C@H]1CC[C@H](Nc2nccc(-c3cccnc3)n2)C1 | 9.87%
COc1cc(OC)cc(-c2noc(CC(N)c3ccccc3)n2)c1 (stereo not given) | 4.47%
O=C(c1cnc(Nc2ccccc2)nc1)N1CCCC2(CCNC2)C1 (stereo not given) | -6.57%
CN(CC(=O)N(C)C1CC1)C1CCN(c2ccc(Cl)cc2)CC1 | 0.153%
COC(=O)N1C[C@@H]2CC[C@H]1CN(Cc1ccncc1)C2 | -10%
Cc1ccc(CC(=O)N(CC2CN(C)CCO2)c2nccs2)cn1 (stereo not given) | -9.89%
c1cnc(N2CCOCC3(CN(Cc4cc[nH]n4)CCO3)C2)nc1 (stereo not given) | 10%
CN(C)[C@H]1C[C@@H](Cc2cc(CO)on2)C1(C)C | 0.994%
Cc1nnc(CCNC(=O)Nc2ccc(S(C)(=O)=O)cc2)[nH]1 | 7.91%
CCc1[nH]ncc1C(=O)N1CCCC(n2ccnc2C)C1 (stereo not given) | -10.5%
O=C(CCc1nc2ccccc2[nH]1)NC1CCOC2(CCOCC2)C1 (stereo not given) | 9.64%
CCc1n[nH]c(C2CN(C(=O)c3cnc(C)cn3)CCO2)n1 (stereo not given) | -2.9%
CN(C)CCOCc1cncc2c1CCN(Cc1ccccn1)C2 | 2.2%
O=C(NCc1cc[nH]n1)NCC(O)c1ccc(F)c(F)c1 (stereo not given) | -21%
Cc1ccc(CN(C)C(=O)CN2CCCC(Cn3cncn3)C2)cc1 (stereo not given) | -6.41%

Structure (SMILES) | cytotoxicity at 10 µM
CC(=O)NCCc1ncnn1-c1ccc(F)c(Cl)c1 | -15%
Cc1nnc(NC(=O)c2c3c(nn2C2CCS(=O)(=O)C2)CCC3)s1 (stereo not given) | -14.2%
Cn1cc(CN2CC[C@H]3O[C@H](C(=O)NC4CC4)CC[C@H]32)c2ccccc21 | 8.82%
O=C(c1ccc[nH]1)N1CCn2cc(Cn3cncn3)nc2C1 | -2.65%
Fc1cccc(-c2nnn3c2COC(CNc2ncccn2)C3)c1 (stereo not given) | -65.3%
CN(C)c1cc(C(=O)NCCc2nnc(-c3ccco3)[nH]2)ccn1 | -0.653%
CCCNC(=O)C(C)NC(=O)CCc1ccccc1Br (stereo not given) | 14.5%
c1cncc(CN2CCn3c(Cn4cncn4)cnc3C2)c1 | -70.9%
COCCN1CCC(c2nc3c([nH]2)CC(C)(C)CNC3=O)C1 (stereo not given) | -2.18%
CSCCC(=O)N1CCCC1c1ccsc1 (stereo not given) | -20.3%
CCOCC1CN(C(=O)Cc2ccccn2)Cc2cn(C)nc21 (stereo not given) | 1.86%
CSCC[C@H](NC(C)=O)c1nc(CC(C)C)n[nH]1 | 6.05%
CS(=O)(=O)CCn1ccc(NC(=O)Cc2c[nH]c3ccccc23)n1 | 2%
CS(=O)(=O)Cc1nc(CN2CCOc3ccccc3C2)cs1 | 5.81%
CN1[C@H](CN2CCCC2)C[C@@H]2CN(C(=O)c3cnccn3)CC[C@@H]21 | 10.6%
COc1ccccc1C(=O)NCC(c1cccn1C)N1CCOCC1 (stereo not given) | 7.11%
O=C(C1CCC1)N1CCN(c2snc3ccccc23)CC1 | 11.2%
COCc1noc(-c2ccc(N3CCCCC3CCCO)nc2)n1 (stereo not given) | -3.31%
CNS(=O)(=O)c1cccc(CNC(=O)CCc2ccsc2)c1 | 13.5%
Cc1ccc(-c2nnc(SCC(=O)O)n2-c2ccc(C)cc2)cc1 | -3.53%
CN(c1ncccc1C#N)C1CCN(Cc2ccncc2)CC1 | -2.86%
c1cc2cc[nH]c2c(CC2CN(Cc3cncs3)C2)n1 | -0.54%

Structure (SMILES) | cytotoxicity at 10 µM
CC(C)c1noc(CCC(=O)N2CCN(Cc3ccncc3)CC2)n1 | -9.08%
COCC(c1cccc(C(F)(F)F)c1)N(C)C(=O)c1ccco1 (stereo not given) | -9.07%
COCCNC(=O)CCNC(=O)c1ccc(N2CCC(C)=N2)cc1 | 2.07%
C[C@@H]1C[C@@H]2CCN(Cc3ccccn3)C[C@H]2O1 | -75.9%
Cc1cccc(C(=O)N2CCCC(Cc3cncc4ccccc34)C2)n1 (stereo not given) | -19%
O=C1NCC(C(=O)Nc2ccc(=O)n(Cc3ccccc3Cl)c2)N1 (stereo not given) | -1.73%
CSCC(=O)N1CCc2c(cnc(C)c2-c2noc(-c3cscn3)n2)C1 | 0.86%
CCc1ccccc1CNC(=O)CNCC(F)(F)F | 10.6%
CC(C)CN1C(=O)CO[C@@H]2CN(C(=O)C3CCOC3)C[C@H]21 (stereo not given in full) | -70.3%
COCc1cc(N2CCN(C3CCCCC3)CC2)n2nccc2n1 | 3.59%
CC(C)c1nnc2n1CCN(C(=O)CN1Cc3ccccc3C1=O)C2 | -1.81%
Cc1ccc(CC(=O)N2CCCn3nnc(Cn4cccn4)c3C2)cc1 | 9.58%
Cc1ccc(CNC(=O)c2ccc(=O)n(C)n2)c(OC2CCCC2)c1 | 5.25%
Cc1ccsc1C(=O)N1CC(C(=O)N2CCCC2)C2(CCOCC2)C1 (stereo not given) | 3.68%
CC(N)Cc1ccccc1Sc1ccccc1 (stereo not given) | 5.41%
CSCCc1c(-c2ccccc2)ncn1CC(C)(C)N1CCCC1 | -47.8%
CCSCC(C)NCc1ccccc1-n1ccnc1 (stereo not given) | 11.7%
Cc1ccc(C(=O)N(C)Cc2ccc(Br)s2)c(=O)[nH]1 | 5.02%
COc1cc(Cl)c(NC(=O)NCCn2cccc2)cc1OC | -0.473%
COCCn1c(=O)n(C)c(=O)c2ccc(C3CCC(CN)CC3)nc21 (stereo not given) | -0.2%
NC(=O)c1csc(N2CCN(Cc3cccc4nsnc34)CC2)n1 | 0.5%
CCS(=O)(=O)N1CCC2(CC1)COC(COc1cccnc1)C2 (stereo not given) | 10.6%
